Assay results published in the EternaBench riboswitch data.

Tested on: MS2 coat protein
Assay: apparent Kd, MS2 coat protein; higher = weaker binding; RNA-MaP array; theophylline 2 mM where present
Method in brief: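 The titrant was SNAP-549-labelled MS2 coat protein, run from 0.7 or 1.5 nM in doubling steps to 3 µM. It was applied to designs transcribed by stalled E. coli RNA polymerase on Illumina sequencing-chip clusters, without ligand first and then with constant ligand, in 100 mM Tris-HCl pH 7.5, 80 mM KCl, 4 mM MgCl2, BSA, DTT, yeast tRNA and Tween-20. The apparent Kd is the median of filtered per-cluster binding-curve fits, with green signal normalised to red-channel RNA signal and control-cluster median Fmax.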

[1] = designed as: OFF switch for theophylline, no ligand
[2] = ligand present: theophylline, designed as: OFF switch for theophylline
[3] = designed as: ON switch for theophylline, no ligand
[4] = ligand present: theophylline, designed as: ON switch for theophylline

| Sequence | apparent Kd [1] | apparent Kd [2] | apparent Kd [3] | apparent Kd [4] |
| --- | --- | --- | --- | --- |
| CGGUUUGUGAUGGAUACCAGCAGAGUGAAUGUUUAUCCUGACAUGAGGAUCACCCAUGUGUGCCCUUGGCAGCUGUUGUGGGCUG | 63.5 nM | 89.4 nM | – | – |
| UGUUUUGUGAUGGAUACCAGCAGAGAAAACGUUUAUCCUAACAUGAGGAUCACCCAUGUAUGCCCUUGGCAGCUGUUGUGGGAUA | 29.7 nM | 34.1 nM | – | – |
| AAAUAAAUCACAUGAGGAUCACCCAUGGAUACCAGGCCUGGAAACAGCCCUUGGCAGCCACAUGAGGAUCACCCAUGUGCUAAAU | 190 nM | 198 nM | – | – |
| CCUAUGACAUGAGGAUCACCCAUGUUGGAUACCAGCGCAUGAGGACGCCCUUGGCAGCCAAUGAACAUGAGGAUACAUGAGGAUC | – | – | 44.5 nM | 185 nM |
| CUAGGAAACUAGUAAGGGUGGUAUAGAGAUACCAGUACAGAAAUGUACCCUUGGCAGCUCACUGCAACAUGAGGAUCACCCAUGU | 32.3 nM | 102 nM | – | – |
| AGCAGUACAACAGAUACCAGACUUUUCAUGCCUUUAAUUACAUGAGGAUCACCCAUGUUUGUCCCUUGGCAGCUGUUGUACUGCA | 41.9 nM | 111 nM | – | – |
| AGUACUCGAACGGAUACCAGCCGGACAUGAGGAUCACCCAUGUCCUACCUAUGUUCGGUUGGCCCUUGGCAGCCGUUCGUGUACA | – | – | 215 nM | 51 nM |
| AAAACACAUGAGGAUCACCCAUGUCGUGAUACCAGUCAACAUGAGGACCCUUGGCAGCAUAAAAUGGGUAACAUGAGGAUAACCC | 89.6 nM | 146 nM | – | – |
| AUCUGUAUGUUUUCGUGUUUUAUUACAGAUACCAGACUAUACGUUGUCCCUUGGCAGCUGGAUGACAUGAGGAUCACCCAUGUUG | 33.5 nM | 36.6 nM | – | – |
| CGAGUUCGCUGAUGGGCUACGUCAGGUGAUACCAGCCACUCCCGCGGCCCUUGGCAGCACAUGAGGAUCACCCAUGUAGAGCUUG | 13.6 nM | 238 nM | – | – |
| CUGCCAUGCAGAGAUACCAGUGAGCUCAAAACAUGAGGAUCACCCAUGUAAAUUGCCGAUCACCCUUGGCAGCUCUGCAUGGCAG | – | – | 9.78 nM | 7.84 nM |
| UAUAACAUGAGGAUCACCCAUGUAAGUGAUACCAGAUAAAUAAUAGUCCCUUGGCAGCAUAUUGGGAAAGUGUAUAAUAUAUAUU | – | – | 52.2 nM | 57 nM |
| AUUCCAUUGGUGCAGUUGUUAAAUGGCGAUACCAGCGUGGAAACACGCCCUUGGCAGCGCCAAAACAUGAGGAUCACCCAUGUUA | 61 nM | 120 nM | – | – |
| AUGUCAUUGGUGUAGCUGUGAAGUGGCGAUACCAGCGUGGAAACACGCCCUUGGCAGCGCCAAAACAUGAGGAUCACCCAUGUUA | 22.3 nM | 156 nM | – | – |
| AGUGUUGUAACUGAUACCAGACCUUUGCUUAUACAUGAGGAUCACCCAUGUAAAAUGGCGGUCCCUUGGCAGCAGAGAAGACGCA | – | – | 40.1 nM | 12.2 nM |
| ACGACGCAUAGUGAUACCAGCACAACAUGAGGAUCACCCAUGUCACUUAUGUAGUAAUAAUGCCCUUGGCAGCACUAUGCGUCAG | – | – | 55.2 nM | 65.6 nM |
| ACGACAUGAGGAUCACCCAUGUAAGGUGAUACCAGACGAAGUAAUGUCCCUUGGCAGCACAAGCAUAGUUGCGAUUAUUGUACGA | – | – | 438 nM | 158 nM |
| AGCACACAUCCUGAUACCAGAGACAUGAGGAUCACCCAUGUCCGAUCGUCCUGCCUCAGACUCCCUUGGCAGCAGGAUGUGUGCU | 13.1 nM | 32.4 nM | – | – |
| AUUAAUAGUUGUGAUACCAGACGAACAUGAGGAUCACCCAUGUAACUUAAGAGUGUUGAUGUCCCUUGGCAGCACUGUUUAGUUA | – | – | 108 nM | 87.8 nM |
| UAUAAAAUAACAGAUACCAGCGUGUUAUAAAACAUGAGGAUCACCCAUGUAGUGAUCAAGCGCCCUUGGCAGCUGGUAUUUUAUA | – | – | 101 nM | 126 nM |
| UUUUAAGGGAUCGGUGCUGGUAGCAGAGAUACCAGAGUAAUGAUACUCCCUUGGCAGCUCAGUACAUGAGGAUCACCCAUGUUUU | 17.4 nM | 25.9 nM | – | – |
| AGCGACAUGCGUGAUACCAGCUACAUGAGGAUCACCCAUGUAAGUAGGAAACUACUGUGUAGCCCUUGGCAGCACAGUGCAUGUC | 9.48 nM | 26.6 nM | – | – |
| AGACAUGAGGAUCACCCAUGUAGCACGGAUACCAGAUCCAGAUGUAUCCCUUGGCAGCUGUGGUACAGCGUUGCAACGCUCCUAG | 20.7 nM | 28.1 nM | – | – |
| CGGUUUGUGAUGGAUACCAGCAGAGAAAAUGUUUAUCCUGACAUGAGGAUCACCCAUGUGUGCCCUUGGCAGCUGUUGUGGGCUG | 56.2 nM | 75.3 nM | – | – |
| GGUGGCGGGACUGAUACCAGCCACCACCGAUAGACCACAUGAGGAUCACCCAUGUUGGGUGGCCCUUGGCAGCAGUCUUGCUGCU | – | – | 542 nM | 630 nM |
| AGACAUGAGGAUCACCCAUGUAGUACGGAUACCAGAUCCAGAUGUAUCCCUUGGCAGCUGUGGUACAGCGUUACAUCGCUCCUAG | 15.1 nM | 19.4 nM | – | – |
